Source: PubChem BioAssay (several laboratories)
UBC13 inh – blocks human UBC13 polyubiquitin chain formation. AID 485273. inhibition, % at 20 µM. hit rate 0.47% among 330,000. TR-FRET; in the data active = inhibition above about 45%, passing the limit was not always enough
MEKK2wt PB1 HTS – raises or lowers MEK5 binding to wildtype human MEKK2 PB1 domain; bead flow cytometry, Alexa488-MEK5 binding to MEKK2 WT; actives lie on both sides; binding response (% of control), % at 10 µM; Q9Y2U5; hit rate 1.1% among 290,000; AID 1531; in the data active = binding response below about 67% or above about 130%
MEKK3 PB1 HTS – MEKK3-MEK5 PB1 interaction, increase or decrease; Q99759; bead-based flow cytometry, Alexa488-MEK5 binding to MEKK3; actives lie on both sides; 0 = blocked by unlabeled MEK5, 100 = vehicle; binding response (% of control), % at 10 µM; hit rate 1.4% among 290,000;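 active = binding response more than 3 SD above or below the average of its plate-row segment, actives on both sides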;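 note: Alexa488 bead fluorescence after subtracting the streptavidin-only scavenger bead signal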
MEKK2mut PB1 HTS – signal of MEK5 binding to mutant human MEKK2 PB1 domain. bead flow cytometry, Alexa488-MEK5 binding to MEKK2 mutant. percent response, % at 10 µM. AID 1530. hit rate 0.35% among 290,000; in the data active = percent response above about 24%, passing the limit was not always enough
DSG3 Ab inh – human desmoglein-3 autoantibody binding inhibition; P32926; DSG3-coupled beads, scFv-anti-DSG3-GFP binding, flow cytometry; hits give low values; binding (percent of control), % at 10 µM; hit rate 0.48% among 310,000;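 active = binding more than 3 SD below its plate's average and above zero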;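 note: hits lower antibody fragment binding to DSG3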
Apaf1 inhib – blocks human Apaf-1 apoptosome activity; reconstituted apoptosome caspase-3 activity, DEVD-Rh110 fluorescence; inhibition, % at 20 µM; hit rate 0.71% among 330,000; active = inhibition of at least 40% at 20 µM;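 note: plate controls were DMSO wells for no effect and DEVD-CHO caspase inhibitor wells for full effect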
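Material: reconstituted apoptosome with Apaf-1, cytochrome c, caspase-9, procaspase-3, dATP / Buffer or medium: pH 7.5 Hepes buffer with CHAPS, BSA, DTT / Also added: cytochrome c with DEVD-Rh110 / Schedule: compound with Apaf-1, dATP, procaspase-3 30 min, then 50 min reaction, room temperature / Technique: rhodamine 110 fluorescence at Ex 480/Em 540 nm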
Casp3 UBC13 ctr – inhibits human caspase-3 in UBC13 counter-screen; shares compounds with UBC13 inh; Recombinant caspase-3, Caspase-Glo 3/7 luminescence, 60 min; inhibition, % at 20 µM; hit rate 4% among 1,400;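 active = mean inhibition across replicates above about 26%, limit read from the data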;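 note: plate controls were DMSO with caspase-3 for no effect and DMSO wells lacking enzyme for full effect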
UBC13 confirm – confirmation of human UBC13 polyubiquitin inhibitors. shares compounds with UBC13 inh. UBC13 polyubiquitination, TR-FRET, biochemical. inhibition, % at 10 µM. hit rate 68% among 1,400; in the data active = inhibition above about 45%
Starred values were filed as active, the others as inactive; ? = inconclusive; · = no result shown. This is a sample that favours compounds with a hit; in the whole collection about 3.2% have one here.

SMILES | UBC13 inh | MEKK2wt PB1 HTS | MEKK3 PB1 HTS | MEKK2mut PB1 HTS | DSG3 Ab inh | Apaf1 inhib | Casp3 UBC13 ctr | UBC13 confirm
O=C(C1=C[C@@H](c2coc3ccccc3c2=O)C[C@@H](OCc2ccc(CO)cc2)O1)N1CCN(Cc2ccc3c(c2)OCO3)CC1 | 75.6* | 103.0 | 94.0 | 2.0 | 98.5 | 22.3 | -1.2 | 56.9*
O=C(N/N=C/c1cc(Cl)ccc1O)C(=O)Nc1ccccc1OC(F)(F)C(F)F | · | 98.0 | 105.0 | 3.0 | · | · | · | ·
Cc1ccc([C@@H]2CC(=O)[C@@H]3CN(S(=O)(=O)c4ccc(C)cc4)[C@H](c4cccc(Cl)c4)C[C@@H]3N2S(=O)(=O)c2ccc(Cl)cc2)cc1 | · | · | · | · | 98.9 | · | · | ·
COc1ccc2[nH]cc(CCNC(=O)Nc3ccccc3)c2c1 | 51.6* | 103.0 | 105.0 | 10.0 | 90.1 | 4.9 | 1.0 | 42.3
N#CCCN(C(=O)COC(=O)CNS(=O)(=O)c1ccc2ccccc2c1)c1ccccc1 | 2.8 | · | · | · | · | -5.3 | · | ·
NNC(=O)CP(=O)(c1ccccc1)c1ccccc1 | 2.1 | · | · | · | · | -5.1 | · | ·
O=C(COc1ccccc1)N1CCN=C1SCc1cccnc1 | -6.1 | 117.0 | 113.0 | 6.0 | 106.7 | 3.4 | · | ·
Cc1ccc(N2CC(C(=O)N3CCOCC3)CC2=O)cc1Cl (stereo unspecified) | -4.9 | 102.0 | 102.0 | -5.0 | · | 3.8 | · | ·
CC(C)(C)c1ccc(C(=O)N/N=C/c2ccccn2)cc1 | 64.9* | 97.0 | 97.0 | 1.0 | 97.0 | 9.1 | 4.6 | 87.3*
Cc1cc(C)cc(OCC(=O)NNC(=O)c2ccccn2)c1 | 95.9* | · | · | · | 102.8 | -24.3 | 1.6 | 84.6*
CN(C)CCC(=O)C(Cc1ccccc1)c1ccccc1 (stereo unspecified) | 47.0* | · | · | · | 95.5 | -16.9 | 3.6 | 40.1
CC1CN(S(=O)(=O)c2cccc(C(=O)N(Cc3nnc(-c4ccccc4Cl)o3)C3CC3)c2)CC(C)O1 (stereo unspecified) | 50.6* | · | · | · | 113.7 | 29.2 | -2.1 | 85.6*
CSCc1ccc(C(=O)NC(C)c2ccc(-n3ccnc3)cc2)cc1 (stereo unspecified) | 7.0 | 103.0 | 104.0 | 1.0 | 102.1 | 0.1 | · | ·
O=C(CCNS(=O)(=O)c1ccc2ccccc2c1)NCCOc1ccccc1 | 1.3 | · | · | · | 98.0 | 10.7 | · | ·
Cc1ccc(NC(=O)C2CCN(c3ncnc4c3nc3n4CCCCC3)CC2)cc1Cl | 72.4* | 98.0 | 98.0 | 1.0 | 99.8 | 34.3 | 0.2 | 94.5*
COc1ccc2nc(NC(=O)CSC(C)C(=O)Nc3cc(C)on3)sc2c1 (stereo unspecified) | 4.0 | · | · | · | 109.2 | 6.3 | · | ·
O=C(OCc1nc2scc(-c3ccccc3)c2c(=O)[nH]1)c1cc([N+](=O)[O-])ccc1Cl | 45.6* | 101.0 | 103.0 | 0.0 | · | 22.1 | 2.4 | -3.2
COCc1cc(=O)[nH]c(Nc2nc3ccccc3o2)n1 | 80.7* | 108.0 | 105.0 | 6.0 | · | 6.7 | 43.2* | 81.3*
O=[N+]([O-])c1ccc(Cl)cc1P(=O)(O)c1cc(Cl)ccc1[N+](=O)[O-] | · | · | · | · | 96.5 | · | · | ·
Cc1ccc(C(C(=O)NCC2CCCO2)N(C(=O)c2snc(C(N)=O)c2N)c2ccccc2F)o1 (stereo unspecified) | 47.2* | 100.0 | 100.0 | 7.0 | · | 8.5 | -0.1 | 30.2
O=C(COc1ccc(Cl)cc1)NNC(=O)c1ccccn1 | 71.0* | · | · | · | 99.9 | 11.0 | -1.6 | 97.0*
Oc1ccc(C[C@H]2CNCCN2CCCCC2CCCCC2)cc1 | 58.1* | · | · | · | 116.0 | 40.6* | -3.9 | 26.4
COc1ccc2cc(C(c3nnnn3C(C)(C)C)N3CCc4ccccc4C3)c(=O)[nH]c2c1 (stereo unspecified) | -10.7 | · | · | · | · | 30.6 | · | ·
O=C1NN(CCO)C(=S)Nc2ccccc21 | · | · | · | · | 110.1 | · | · | ·
NS(=O)(=O)c1ccc(CCNC(=O)C2CCN(c3ncnc4c3nc3n4CCCCC3)CC2)cc1 | 55.3* | 101.0 | 99.0 | -3.0 | 97.9 | -8.4 | -7.1 | 59.0*
SMILES | UBC13 inh | MEKK2wt PB1 HTS | MEKK3 PB1 HTS | MEKK2mut PB1 HTS | DSG3 Ab inh | Apaf1 inhib | Casp3 UBC13 ctr | UBC13 confirm
Oc1ccc(N=Nc2ccccc2C(F)(F)F)c2cccnc12 | -141.5 | 100.0 | 98.0 | 5.0 | 100.9 | 15.7 | · | ·
O=C(Oc1cccccc1=O)c1ccccc1 | 1.4 | 95.0 | 96.0 | -9.0 | 82.2 | -16.1 | · | ·
O=C(CSc1nc2ccccc2n1CCc1ccccc1)N1CCOCC1 | 5.1 | 100.0 | 102.0 | 4.0 | 120.0 | -0.1 | · | ·
COC(=O)CC(NS(=O)(=O)c1cccs1)c1ccccc1Cl (stereo unspecified) | 7.5 | 100.0 | 103.0 | -2.0 | 102.2 | 9.0 | · | ·
C=CCNC(=S)Nc1sc2c(c1C(=O)OCC)CCN(C(=O)OCC)C2 | 50.4* | 104.0 | 105.0 | 1.0 | 110.2 | 14.5 | 3.3 | ?
CCn1c(SCC(=O)NNC(=O)c2ccco2)nnc1-c1ccco1 | -4.5 | 85.0 | 94.0 | -13.0 | 111.6 | 4.9 | · | ·
Cc1cc(C)n(C(=O)CN(C)S(=O)(=O)c2ccc([N+](=O)[O-])cc2)n1 | 3.2 | 102.0 | 104.0 | 7.0 | 105.2 | 1.6 | · | ·
